Laboratory results reported in ChEMBL document CHEMBL1141950, “Rapamycin analogs with reduced systemic exposure” (Bioorg Med Chem Lett, 2005).

Experiments:
T-cell [1] = experiment: Antiproliferative activity in Lewis rat lymph node cells in rat mixed lymphocyte reaction; format: functional, cell-based
Method in brief: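 Rat mixed lymphocyte reaction run serum free: Lewis rat lymph node cells (responders) stimulated by Brown–Norway splenocytes; IC50 reported as mean ± SEM of n determinations.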

[2] = Tmax in male Sprague-Dawley rat administered with 2.5 mg/kg, po; format: ADME, organism-based; parameters: dose 2.5 mg/kg, route oral; conditions: in vivo
[3] = AUC in male Sprague-Dawley rat administered with 2.5 mg/kg, po; format: ADME, organism-based; parameters: dose 2.5 mg/kg, route oral; conditions: plasma
Rattus norvegicus [4] = organism: Rattus norvegicus; experiment: Efficacy in T-cell mediated inflammatory response by delayed type hypersensitivity model in Sprague-Dawley rat; format: functional
Rattus norvegicus [5] = organism: Rattus norvegicus; experiment: Efficacy in T-cell mediated adjuvant arthritis model in Lewis rat; format: functional
[6] = Cmax in male Sprague-Dawley rat administered with 2.5 mg/kg, po; format: ADME, organism-based; parameters: dose 2.5 mg/kg, route oral; conditions: in vivo
T-cell [7] = experiment: T-cell antiproliferative activity in human mixed lymphocyte reaction; format: functional, cell-based
Method in brief: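 Human mixed lymphocyte reaction carried out in serum-containing medium; IC50 given as mean ± SEM for n determinations.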

Rattus norvegicus [8] = organism: Rattus norvegicus; experiment: Efficacy in CD4+ T-cell mediated experimental autoimmune encephalomyelitis model in Lewis rat; format: functional
Method in brief: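 Rat EAE induced by subcutaneous injection of homogenized isologous spinal cord in modified complete Freund's adjuvant; value reported with range and n.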

[9] = Oral bioavailability in male Sprague-Dawley rat administered with 2.5 mg/kg, po; format: ADME, organism-based; conditions: in vivo
[10] = Half life in male Sprague-Dawley rat administered with 2.5 mg/kg, po; format: ADME, organism-based; parameters: dose 2.5 mg/kg, route oral; conditions: in vivo
[11] = Half life in human in a multiple dose escalation study; format: ADME, organism-based; conditions: in vivo

Which results are given for `CO[C@H]1C[C@@H]2CC[C@@H](C)[C@@](O)(O2)C(=O)C(=O)N2CCCC[C@H]2C(=O)OC([C@H](C)C[C@@H]2CC[C@@H](OC(=O)N(C)OC)[C@H](OC)C2)CC(=O)[C@H](C)/C=C(\C)[C@@H](O)[C@@H](OC)C(=O)[C@H](C)C[C@H](C)/C=C/C=C/C=C/1C` (stereo not given in full)?
IC50 (T-cell [1]): 2500 nM; Tmax [2]: 24 min; AUC [3]: 132 ng·h/mL; ED50 (Rattus norvegicus [4]): 0.4 mg/kg; ED50 (Rattus norvegicus [5]): 0.3 mg/kg; Cmax [6]: 29.7 ng/mL; IC50 (T-cell [7]): 5.9 nM; ED50 (Rattus norvegicus [8]): 0.5 mg/kg; bioavailability [9]: 6.2%; half-life [10]: 522 min

Which results are given for `CO[C@H]1C[C@@H]2CC[C@@H](C)[C@@](O)(O2)C(=O)C(=O)N2CCCC[C@H]2C(=O)O[C@H]([C@H](C)C[C@@H]2CC[C@H](n3ncnn3)[C@H](OC)C2)CC(=O)[C@H](C)/C=C(\C)[C@@H](O)[C@@H](OC)C(=O)[C@H](C)C[C@H](C)/C=C/C=C/C=C/1C`?
IC50 (T-cell [1]): 1500 nM; ED50 (Rattus norvegicus [4]): 2 mg/kg; IC50 (T-cell [7]): 3.3 nM

Which results are given for `CO[C@H]1C[C@@H]2CC[C@@H](C)[C@@](O)(O2)C(=O)C(=O)N2CCCC[C@H]2C(=O)O[C@H]([C@H](C)C[C@@H]2CC[C@@H](O)[C@H](OC)C2)CC(=O)[C@H](C)/C=C(\C)[C@@H](O)[C@@H](OC)C(=O)[C@H](C)C[C@H](C)/C=C/C=C/C=C/1C` [SIROLIMUS]?
IC50 (T-cell [1]): 2600 nM; Tmax [2]: 30 min; AUC [3]: 559 ng·h/mL; ED50 (Rattus norvegicus [4]): 0.5 mg/kg; ED50 (Rattus norvegicus [5]): 0.2 mg/kg; Cmax [6]: 50.8 ng/mL; IC50 (T-cell [7]): 1.6 nM; ED50 (Rattus norvegicus [8]): 0.3 mg/kg; half-life [11]: 3780 min; bioavailability [9]: 43.2%; half-life [10]: 2000 min

With `CO[C@H]1C[C@@H]2CC[C@@H](C)[C@@](O)(O2)C(=O)C(=O)N2CCCC[C@H]2C(=O)O[C@H]([C@H](C)C[C@@H]2CC[C@H](n3cnnn3)[C@H](OC)C2)CC(=O)[C@H](C)/C=C(\C)[C@@H](O)[C@@H](OC)C(=O)[C@H](C)C[C@H](C)/C=C/C=C/C=C/1C` [ZOTAROLIMUS] as the compound, how does the IC50 (T-cell [1]) read?
The IC50 was 1400 nM.

And the Tmax [2]?
The Tmax was 24 min.

What about the AUC [3] of the same compound?
Its AUC is 163 ng·h/mL.

What about the ED50 (Rattus norvegicus [4]) of the same compound?
The ED50 was 1.7 mg/kg.

And the ED50 (Rattus norvegicus [5])?
Its ED50 is 0.7 mg/kg.

What about the Cmax [6] of the same compound?
Its Cmax is 46.7 ng/mL.

And the IC50 (T-cell [7])?
The IC50 was 2 nM.

And the ED50 (Rattus norvegicus [8])?
The ED50 was 1.2 mg/kg.

What about the half-life [11] of the same compound?
Its half-life is 1500 min.

What about the bioavailability [9] of the same compound?
The bioavailability was 12.1%.

What about the half-life [10] of the same compound?
Its half-life is 474 min.
